Assay results as given in ChEMBL document CHEMBL1122301, “Bioisosteric design of conformationally restricted pyridyltriazole histamine H2-receptor antagonists” (J Med Chem, 1983).
One block for each molecule: values may come before it. Activity calls are given as the source filed them. The calls are words filed in the database; no cut-off is given here.

Tests used:
[1] = target: Histamine H1 receptor (Cavia porcellus) (UniProt P31389); experiment: Relative antagonistic activity against Histamine H1 receptor
Canis familiaris [2] = experiment: Acid antisecretory activity against pentagastrin-stimulated Heidenhain pouch dogs at a dose of 10 mg/kg after intravenous administration; format: functional, Canis lupus familiaris
Method in brief: (§1)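 Pentagastrin was infused iv into a leg vein of fasted, conscious Heidenhain pouch dogs to give near-maximal acid output. Juice was collected every 30 min, ten collections in all, and acid was titrated (1.0 mL to pH 7.4, 0.1 N NaOH). The single iv dose was given at 90 min. Percent inhibition was the lowest post-dose acid output compared with the mean output just before dosing.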

Canis familiaris [3] = experiment: Acid antisecretory activity against pentagastrin-stimulated Heidenhain pouch dogs at a dose of 25 mg/kg after intravenous administration; format: functional, Canis lupus familiaris
Method in brief: as §1

[4] = target: Histamine H2 receptor (Cavia porcellus) (UniProt P47747); experiment: Antagonistic activity against histamine H2 receptor from guinea pig atrium; activity KB (Dissociation Constant) is negative; format: functional, tissue-based; conditions: Cardiac atrium
[5] = Log distribution coefficient between 1-octanol and aqueous buffer at pH of 7.4.; format: physicochemical; conditions: 1-octanol/aqueous buffer, pH 7.4
[6] = Log distribution coefficient between 1-octanol and aqueous buffer at pH of 9.2.; format: physicochemical; conditions: 1-octanol/aqueous buffer, pH 9.2
[7] = target: Histamine H2 receptor (Cavia porcellus) (UniProt P47747); experiment: Antagonistic activity against histamine H2 receptor from guinea pig atrium; format: functional, tissue-based; conditions: Cardiac atrium
Canis familiaris [8] = experiment: Acid antisecretory activity against pentagastrin-stimulated Heidenhain pouch dogs after intravenous administration; format: functional; conditions: Canis lupus familiaris, read-out: ID50 (the source's name)
Method in brief: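 Fasted, unanesthetized Heidenhain pouch dogs received a continuous pentagastrin infusion into a superficial leg vein at a near-maximal acid-stimulating dose. Gastric juice was collected at 30-min intervals, ten collections per dog. Acid was titrated on 1.0 mL to pH 7.4 with 0.1 N NaOH. Compound or vehicle was given iv at 90 min. ID50 came from linear regression of log dose on percent inhibition in n dogs.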

Canis familiaris [9] = experiment: Acid antisecretory activity against pentagastrin-stimulated Heidenhain pouch dogs at a dose of 23 mg/kg after intravenous administration; format: functional, Canis lupus familiaris
Method in brief: as §1

[10] = target: Histamine H1 receptor (Cavia porcellus) (UniProt P31389); experiment: Relative antagonistic activity against Histamine H1 receptor, NA is Inactive
[11] = pKa ([…] constant) value at a physiological pH of 7.4; format: physicochemical; conditions: pH 7.4
Method in brief: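 Ionisation constants taken as the observed pH1/2 from titration at 23 °C. The dihydrochloride salts were titrated in water, and the free bases in 1:1 methanol–water.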

[12] = Log distribution coefficient between 1-octanol and aqueous buffer at specified pH of 9.2.; conditions: 1-octanol/aqueous buffer, pH 9.2
Canis familiaris [13] = experiment: Acid antisecretory activity against pentagastrin-stimulated Heidenhain pouch dogs at a dose of 5 mg/kg after intravenous administration; format: functional, Canis lupus familiaris
Method in brief: as §1

Chain of Histamine H2 receptor (Cavia porcellus) (P47747 whole entry): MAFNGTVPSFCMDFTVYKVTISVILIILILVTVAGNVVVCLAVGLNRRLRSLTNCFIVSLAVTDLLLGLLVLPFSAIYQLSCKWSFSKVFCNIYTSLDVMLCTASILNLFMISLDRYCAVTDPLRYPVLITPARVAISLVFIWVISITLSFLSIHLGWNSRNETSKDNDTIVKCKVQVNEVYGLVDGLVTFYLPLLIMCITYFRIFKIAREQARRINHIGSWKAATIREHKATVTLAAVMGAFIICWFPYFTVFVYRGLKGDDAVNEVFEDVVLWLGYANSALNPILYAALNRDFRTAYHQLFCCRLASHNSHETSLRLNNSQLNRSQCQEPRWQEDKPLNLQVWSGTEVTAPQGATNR
Chain of Histamine H1 receptor (Cavia porcellus) (P31389 whole entry): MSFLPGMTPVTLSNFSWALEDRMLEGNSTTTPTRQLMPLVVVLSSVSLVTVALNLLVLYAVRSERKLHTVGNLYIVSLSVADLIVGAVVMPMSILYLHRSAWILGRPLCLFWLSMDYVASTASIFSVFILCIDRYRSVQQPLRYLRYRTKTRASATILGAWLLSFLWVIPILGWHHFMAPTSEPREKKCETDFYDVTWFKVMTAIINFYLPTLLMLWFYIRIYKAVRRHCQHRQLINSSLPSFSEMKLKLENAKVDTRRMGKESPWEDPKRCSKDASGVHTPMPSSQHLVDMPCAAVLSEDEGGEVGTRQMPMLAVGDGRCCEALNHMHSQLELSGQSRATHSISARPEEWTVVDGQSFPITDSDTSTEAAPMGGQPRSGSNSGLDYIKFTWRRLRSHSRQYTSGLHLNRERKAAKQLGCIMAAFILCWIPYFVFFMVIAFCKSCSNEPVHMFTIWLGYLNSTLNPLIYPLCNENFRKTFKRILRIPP

Relative activity [1]: > 1
Structure (SMILES): c1ccc(CN(CC2=NCCN2)c2ccccc2)cc1

KB [4]: inactive
Structure (SMILES): Nc1n[nH]c(-c2cccnc2)n1
Max inhibition (Canis familiaris [2]): 22% | Max inhibition (Canis familiaris [3]): 11%

Relative activity [1]: > 0.5
Structure (SMILES): c1ccc(CN(Cc2c[nH]cn2)c2ccccc2)cc1

logD [5]: 0.11 | logD [6]: -0.06 | Kb [7]: 2.22 µM
Structure (SMILES): Nc1cc(-c2n[nH]c(N)n2)ccn1
ED50 (Canis familiaris [8]): 2.35 mg/kg

Kb [7]: 41.9 µM
Structure (SMILES): Nc1n[nH]c(-c2ccncc2)n1
Max inhibition (Canis familiaris [9]): 73% | Max inhibition (Canis familiaris [2]): 43%

Relative activity [1]: 0.01
Structure (SMILES): c1ccc(CN(CCc2c[nH]cn2)Cc2ccccc2)cc1

KB [4]: inactive
Structure (SMILES): Nc1n[nH]c(Cc2ccncc2)n1
Max inhibition (Canis familiaris [2]): 26% | Max inhibition (Canis familiaris [3]): 30%

Relative activity [1]: 1
Structure (SMILES): CN(C)CCN(Cc1ccccc1)c1ccccc1

Activity [10]: inactive
Structure (SMILES): CN(C)CCN(Cc1ccccc1)Cc1ccccc1

Structure (SMILES): CN/C(=N\CCSCc1nc[nH]c1C)NC#N [CIMETIDINE]
logD [6]: 0.4 | pKa [11]: 7.02 | ED50 (Canis familiaris [8]): 1.02 mg/kg | logD [12]: 0.54

KB [4]: inactive
Structure (SMILES): Nc1n[nH]c(Cc2cccnc2)n1
Max inhibition (Canis familiaris [2]): 0%

KB [4]: inactive
Structure (SMILES): Nc1n[nH]c(Cc2ccccn2)n1
Max inhibition (Canis familiaris [2]): 0% | Max inhibition (Canis familiaris [13]): 18%

KB [4]: inactive
Structure (SMILES): Nc1n[nH]c(-c2ccccn2)n1
Max inhibition (Canis familiaris [2]): 0% | Max inhibition (Canis familiaris [13]): 0%

logD [5]: 1.13 | logD [6]: 0.97 | Kb [7]: 0.235 µM
Structure (SMILES): CCNc1cc(-c2n[nH]c(N)n2)ccn1
ED50 (Canis familiaris [8]): 0.87 mg/kg
